From PubChem BioAssay
This is a sample that favours compounds with a hit; in the whole collection about 2.2% have one here.
Tb hexokinase: blocks Trypanosoma brucei hexokinase 1 activity | recombinant TbHK1, G6PDH-coupled NADH A340 | inhibition, % at 10 µM | hit rate 0.11% among 220,000 | AID 1430;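 active = inhibition of 50% or more in the single-dose primary screen; inactive = inhibition below 50%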
14-3-3 Bad inh: disrupts binding of bovine 14-3-3 zeta to phospho-Bad peptide. hit rate 0.71% among 220,000. inhibition, % at 21.7 µM. P63103. TR-FRET 14-3-3zeta/Dy647-pBad peptide displacement, 1 h;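 active = inhibition above about 70%, limit read from the data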;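 also: 0% = full 14-3-3 plus peptide FRET controls and 100% = background without 14-3-3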
Runt-CBFb FRET: blocks binding of human RUNX1 Runt domain to CBFb. Q01196+Q13951. Cerulean-Runt/Venus-CBFb FRET ratio 530/480, 1 h. inhibition, % at 20 µM. hit rate 0.46% among 220,000. AID 1496;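 active = inhibition over about 50% at 20 µM in the single-dose screen, limit read from the data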;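 also: 0% = DMSO wells and 100% = excess unlabeled CBFb competitor control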
Target sequence (Q01196 whole entry, looked up, the tested form may be a part): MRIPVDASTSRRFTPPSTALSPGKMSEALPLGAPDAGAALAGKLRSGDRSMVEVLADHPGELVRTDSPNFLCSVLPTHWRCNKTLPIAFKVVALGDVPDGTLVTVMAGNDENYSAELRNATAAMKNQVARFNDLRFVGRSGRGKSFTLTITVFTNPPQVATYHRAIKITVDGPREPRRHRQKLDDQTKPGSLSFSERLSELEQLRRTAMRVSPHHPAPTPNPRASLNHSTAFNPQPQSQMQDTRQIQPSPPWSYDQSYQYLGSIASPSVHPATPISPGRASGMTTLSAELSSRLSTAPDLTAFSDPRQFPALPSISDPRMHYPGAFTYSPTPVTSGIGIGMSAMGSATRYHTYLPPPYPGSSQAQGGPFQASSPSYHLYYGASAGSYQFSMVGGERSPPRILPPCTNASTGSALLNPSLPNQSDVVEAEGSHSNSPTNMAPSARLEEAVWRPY
Target sequence (Q13951 whole entry, looked up, the tested form may be a part): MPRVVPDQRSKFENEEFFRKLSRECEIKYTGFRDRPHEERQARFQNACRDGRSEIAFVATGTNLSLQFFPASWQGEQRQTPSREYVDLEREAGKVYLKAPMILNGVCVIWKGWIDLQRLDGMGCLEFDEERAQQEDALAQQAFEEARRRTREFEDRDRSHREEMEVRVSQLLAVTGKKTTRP
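test system = Cerulean-tagged RUNX1 Runt domain (FRET donor) fusion protein | reagent = Venus-CBFb binding partner, 100 nM | incubation = protein complex preformed 1 h, compound exposure 1 h, room temperature, dark | detection = FRET fluorescence | read-out basis = loss of energy transfer signal | controls = 5 µM unlabeled CBFb as full-inhibition high control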
Hck-Nef inh: human Hck-Nef kinase inhibition; Recombinant Hck-YEEI plus Nef, Z-Lyte FRET kinase assay; inhibition, % at 20 µM; hit rate 0.68% among 220,000;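 active = Hck-Nef kinase inhibition above about 50%, limit read from the data; inactive = inhibition below that limit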;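 also: 0% = DMSO with Hck plus Nef and 100% = Hck alone without Nef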
RanGTP-Impb inh: inhibitors of RanGTP-importin-beta interaction, primary screen, biochemical, FRET, CFP-Ran, YFP-importin-beta, homogeneous. cell-free CFP-Ran/YFP-importin-beta FRET ratio. inhibition, % (concentration not given with the values). hit rate 1.1% among 300,000. AID 2216;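 active = more than half of the replicate wells show a fall in the fluorescence ratio signal beyond about 16%, limit read from the data, passing the limit was not always enough; inconclusive = exactly half of the replicate wells pass the set limit; inactive = fewer than half of replicates pass the limit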;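 also: 0% = DMSO wells and 100% = Ran loaded with GDP instead of GTP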
Runt-SMMHC FRET: Runt domain-CBFb-SMMHC interaction inhibition. Q01196+Q13951. hit rate 0.74% among 220,000. Cerulean-Runt/Venus-CBFb-SMMHC FRET ratio 530/480, 1 h. inhibition, % at 20 µM. AID 1434;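 active = mean inhibition across duplicate retests at 20 µM reaching about 50%, limit read from the data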;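 also: 0% = DMSO wells and 100% = wells with excess untagged CBFb-SMMHC; inhibitors lower the FRET ratio by blocking Runt binding to CBFb-SMMHC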
* hit, by the source's call; ? = inconclusive; / = no result given; + = active, no number.

SMILES	Tb hexokinase	14-3-3 Bad inh	Runt-CBFb FRET	Hck-Nef inh	RanGTP-Impb inh	Runt-SMMHC FRET
O=C(Cn1nc(-c2cccc([N+](=O)[O-])c2)c2ccccc2c1=O)Nc1cccnc1	-5	6	0	0	1	-2
CCCC(C(=O)OCC)P(=O)(c1ccccc1)c1ccccc1 (stereo not given)	1	84*	2	1	8	1
CCN1CCN(CCCOc2ccccc2-c2ccccc2)CC1	14	71*	2	11	3	-5
CCn1c(C)c(C(C)=O)c(N2CCN(C(c3ccccc3)c3ccccc3)CC2)nc1=S	-22	-11	18	-6	57*	23
CC1CN(Cc2c(O)ccc3c2oc(=O)c2ccccc23)CC(C)O1 (stereo not given)	-16	83*	2	24	2	-4
CCc1ccc(-c2nc3ccc(Br)cc3c(C(=O)O)c2C)s1	/	/	/	/	6	/
C=CCNc1nc(N2CCCCC2)c(C#N)c2c1CN(Cc1ccccc1)CC2	1	-6	10	1	52*	0
CCOc1cc(C2C(C#N)=C(N)Oc3cc(N)ccc32)ccc1O (stereo not given)	/	/	/	/	69*	/
CCN(CC)Cc1c(O)c(Cl)cc2c(C)cc(=O)oc12	-25	11	76*	+	13	138*
CC(C(=O)O)N1C(=O)/C(=C/C=C/c2ccco2)SC1=S (stereo not given)	30	/	/	69*	-12	4
Nn1cnc2c(c1=O)C1(CCCCC1)Cc1ccccc1-2	-5	7	-2	3	26*	-4
Cc1cccc(C)c1NC(=O)Cn1c(=O)n(CCCC(=O)NCc2ccco2)c(=O)c2sccc21	0	9	0	-3	?	-1
CCOC(=O)c1ccc(NC(=O)N2CCN(c3ccccc3OC)CC2)cc1	0	-8	2	2	27*	-1
Cc1cc(OCc2nnc(SC(C)C(=O)O)n2Cc2ccccc2)ccc1Cl (stereo not given)	5	-3	-3	25	3	-1
O=C(Nc1nc2c(s1)CN(Cc1ccccc1)CC2)C1CCCC1	-7	-18	53*	28	-5	118*
Cc1cccc(-c2oc(C)c(C)[n+]2[O-])c1	0	72*	2	-14	-3	4
O=c1[nH]nc(SCCS(=O)(=O)c2ccc(F)cc2)n1-c1ccc2c(c1)OCCO2	-4	1	1	-6	4	-4
Cn1cnnc1Sc1cc(N2CCN(S(=O)(=O)c3ccc4ccccc4c3)CC2)ccc1[N+](=O)[O-]	-15	4	0	-1	-3	-1
CCCCn1c(CCC(=O)O)ccc1-c1cccs1	29	-4	17	21	9	32
COc1ccc(OCC(=O)Nc2nc3ccccc3[nH]2)cc1	-13	-1	1	-1	?	1
CCOCCCn1c(=NC(=O)c2ccco2)c(C(=O)OCC)cc2c(=O)n3cccc(C)c3nc21	-30	-1	12	133*	152*	81*
Cc1ccc(S(=O)(=O)N(C)C)cc1[N+](=O)[O-]	-7	-2	-1	7	-3	2
CC(=O)N1CCc2[nH]c3ccc(C)cc3c2C1	/	/	/	/	-19	/
c1ccc2[nH]c(SCc3cn4cccnc4n3)nc2c1	-12	1	2	4	5	-2
CCn1ncc(Cl)c1C(=O)Nc1ccc2c(c1)CCC2	/	/	/	/	0	/
SMILES	Tb hexokinase	14-3-3 Bad inh	Runt-CBFb FRET	Hck-Nef inh	RanGTP-Impb inh	Runt-SMMHC FRET
Cc1ccc2occ(CN3CCN(Cc4ccccc4)CC3)c(=O)c2c1	-3	72*	-1	2	6	-8
CCCCC(=O)Nc1cccc(NC(=O)c2ccc(Br)o2)c1	4	0	0	2	38*	0
COCCNC(=O)/C(C#N)=C/c1ccc(N2CCOCC2)o1	1	-12	5	0	50*	14
COC(=O)C1=C(C)N(C)C(=S)N(C)C1c1cccc(Br)c1 (stereo not given)	-2	-5	-1	16	-1	-2
CCOCCCNc1nc2c(-c3ccccc3)nnn2c2ccccc12	-15	-2	-5	-7	34*	-3
Clc1ccc(-c2cn3nc4c(nc3n2)CCCC4)cc1	-7	-9	12	1	70*	57
Cc1ccc(S(=O)(=O)NC(=O)COc2ccccc2C(N)=O)cc1	-1	11	2	0	28*	-4
CCOC(=O)N1CCC(N2CCN(S(=O)(=O)CC)CC2)CC1	0	72*	-1	-1	1	-2
Oc1ccc(Nc2nc(N3CCCC3)c3ccccc3n2)cc1	-4	20	27	0	-3	71*
CCOc1ccc(-n2ccnc2SCC(=O)NCc2ccc3c(c2)OCO3)cc1	17	-8	0	1	1	9
O=[N+]([O-])c1ccccc1/C=C/C=N/n1c(-c2ccc(Cl)cc2)n[nH]c1=S	-6	79*	-1	39	0	-5
CCN(CC)c1ccc(NC(=O)C2CCCN(S(=O)(=O)c3cccnc3)C2)c(C)c1 (stereo not given)	-6	6	14	1	0	14
COc1c(S(=O)(=O)n2nc(C)cc2C)ccc(Cl)c1Cl	-3	-5	0	0	-1	-1
Cc1ccc(O)c(C(=O)c2cnn(C(=O)COc3ccc(Cl)cc3)c2)c1	-12	52	3	13	1	0
COc1ccc(CCNC(=O)c2nnn(CC(=O)Nc3cccc(F)c3)c2N)cc1OC	-3	-6	0	16	-1	1
O=S1(=O)CCN2N=C(C34CC5CC(CC(C5)C3)C4)SC2=N1	-5	-1	0	13	?	4
O=C(CN1CCN(c2ccc(F)cc2)CC1)NCC1CCCO1 (stereo not given)	2	-10	-1	1	/	5
CCOCCCNCC(=O)Nc1ccccc1N1CCOCC1	2	71*	0	1	/	0
CC(C)OC(=O)c1sc2nc(-c3ccccc3)ccc2c1N	-3	-8	-1	0	20*	4
CCN1CCc2c(sc(NC(=O)CN3C(=O)c4ccccc4C3=O)c2C(N)=O)C1	-3	-1	62*	27	-4	102*
CC(C)OC(=O)CSc1nc(N2CCOCC2)c2c(c1C#N)CC(C)(C)OC2	/	/	/	/	-3	/
NC(=O)CN1C(=O)/C(=c2\sc3nc(=O)c(Cc4ccccc4)nn3c2=O)c2ccccc21	-41	18	31	14	?	17
COCCOC(=O)C1=C(C)N=C2SCCC(=O)N2C1c1cccc(Br)c1 (stereo not given)	-6	-6	-1	0	-2	1
COC(=O)c1c(NC(C)=O)sc2c1CCCC2	-9	-18	0	4	-4	-8
COc1ccccc1Nc1nc(-c2sc(NC(=O)c3ccccc3)nc2C)cs1	-5	20	3	1	-1	-2
